Assay outcomes deposited in PubChem BioAssay by Johns Hopkins Ion Channel Center.
Only some compounds are listed: those with a hit (about 3.8% of all), similar ones and a draw of the others.
KCNK9 inh: inhibitors of human KCNK9 two-pore domain potassium channel | Q9NPC2 | HEK293 KCNK9, FluxOR thallium flux fluorescence; active compounds read low | B-score at 10 µM | 310,000 tested, 1.2% active | AID 488922;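 active = ratio B-score over 3 SD below the library mean, with starting fluorescence within 5 SD of its mean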;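 also: negative B-score means less thallium flux so channel inhibition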
KCNK3 block: human KCNK3 channel inhibition, primary screen | 340,000 tested, 0.84% active | CHO-KCNK3 thallium flux, FluxOR fluorescence; active compounds read low | B-score at 10 µM | AID 602410;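 active = B-score under library mean minus 4 SD, starting fluorescence ratio at most library mean plus 5 SD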;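 also: more negative B-score means stronger inhibition of thallium flux through KCNK3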
Target sequence (O14649 whole entry, looked up): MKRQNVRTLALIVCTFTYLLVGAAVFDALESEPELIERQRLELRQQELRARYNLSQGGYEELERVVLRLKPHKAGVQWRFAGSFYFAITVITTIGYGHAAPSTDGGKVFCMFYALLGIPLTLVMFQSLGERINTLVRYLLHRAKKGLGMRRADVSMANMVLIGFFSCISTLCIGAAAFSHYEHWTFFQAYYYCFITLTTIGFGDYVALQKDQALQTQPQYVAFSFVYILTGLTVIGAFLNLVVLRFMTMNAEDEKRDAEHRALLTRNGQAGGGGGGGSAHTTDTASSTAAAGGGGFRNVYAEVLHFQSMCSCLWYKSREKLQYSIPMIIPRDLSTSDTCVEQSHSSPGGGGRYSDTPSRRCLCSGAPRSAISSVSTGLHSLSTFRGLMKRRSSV
KCNQ1 act: potentiators or activators of human KCNQ1 potassium channel; CHO-K1 KCNQ1, thallium flux FluxOR fluorescence; active compounds read high; P51787; 310,000 tested, 0.35% active; B-score at 10 µM; AID 2648;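 active = fluorescence ratio B-score, a plate-corrected score, at least three library SD, with initial intensity B-score within 5 SD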
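Doses: Single concentration per compound, DMSO matched to controls | Test system: KCNQ1-transfected CHO-K1 cells | Timing: 90 min dye loading and 20 min compound exposure, both at room temperature | Measured by: Kinetic FluxOR thallium fluorescence, 10-s 1-Hz baseline, 110-s post-stimulus read | Medium: Assay buffer with matched DMSO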
hERG rescue: compounds protecting human hERG from proarrhythmic drug block. Q12809. CHO-hERG, FluxOR thallium flux, dofetilide IC70 present. activation (rescue from dofetilide block), less the hit threshold, % at 10 µM. 310,000 tested, 0.51% active. AID 1511;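 active = activation above the mean of controls blocked by dofetilide plus 5 SD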;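 also: thallium influx through hERG after potassium depolarization seen as dye fluorescence rise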
Kir21 inh: blocks the mouse Kir2.1 inward-rectifier potassium channel. B-score at 10 µM. HEK293-Kir2.1, FluxOR thallium flux fluorescence; active compounds read low. P35561. AID 1672. 310,000 tested, 0.85% active;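 active = fluorescence ratio B-score at or below minus 3 SD of library scores, with starting-brightness B-score within 2 SD, cut at about -4.2 in these data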;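 also: channel flux triggered by added potassium and thallium sulfate stimulus; B-score of peak minus minimum fluorescence over baseline after thallium stimulus; more negative B-score means stronger Kir2.1 block with less thallium influx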
KCNQ1 inh: blocks the human KCNQ1 potassium channel. P51787. CHO-K1 KCNQ1, FluxOR thallium flux fluorescence; active compounds read high. B-score at 10 µM. 310,000 tested, 1.3% active. AID 2642;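 active = compounds whose thallium flux B-score, printed positive for inhibition, exceeds three library SD while starting fluorescence stays within three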;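 also: channel opened by potassium depolarization with thallium stimulus after 20 min compound exposure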
Numbers stand for hits; - = inactive; . = no result given.

SMILES | KCNK9 inh | KCNK3 block | KCNQ1 act | hERG rescue | Kir21 inh | KCNQ1 inh
Cc1onc(-c2c(F)cccc2Cl)c1C(=O)c1ccc(F)cc1 | - | - | - | - | -4.8 | -
CC(C(=O)NCc1ccc(F)cc1)c1ccc([N+](=O)[O-])cc1 (centres undefined) | - | - | - | - | - | -
NC(=O)CN(N=Nc1cccc([N+](=O)[O-])c1)c1cccc([N+](=O)[O-])c1 | - | - | - | - | - | -
COc1ccc(C(=O)Nc2ccc(NS(=O)(=O)c3ccccc3)cc2)cc1OC | - | - | - | - | - | -
COC(=O)C[C@H]1c2cc(C(F)(F)F)ccc2S(=O)(=O)N1Cc1ccccc1 | - | - | - | - | - | -
C=CCn1c(C)cc(C(=O)COC(=O)/C=C/c2c(C)nn(C3CCS(=O)(=O)C3)c2Cl)c1C (centres undefined) | - | - | - | - | - | -
CCOc1cc(/C=N/NC(=O)c2ccncc2)ccc1OC(=O)c1ccco1 | - | - | - | - | - | -
Cc1ccc(OCCNC(=O)c2cc(C(=O)NCCOc3ccc(C)cc3)cc([N+](=O)[O-])c2)cc1 | - | - | - | - | - | 10
O=C1c2ccccc2C(=O)N1Cc1ccco1 | - | - | - | - | - | -
C=CCn1c(COc2ccc(Cl)cc2)nnc1SCC(=O)N/N=C/c1cccc(O)c1 | - | - | - | - | - | -
CCc1ccccc1N1C[C@@]23C=C[C@@H](O2)C(C(=O)OCC(C)C)[C@H]3C1=O (some centres undefined) | - | - | - | - | - | -
CCC(=O)N(CC)C1=C(O)c2ccccc2C(=O)C1=O | - | - | - | - | -4.6 | -
Cc1c(N2C(=O)c3ccccc3C2=O)c(=O)n(-c2ccccc2)n1C | - | - | - | - | - | -
C=CCn1c2ccccc2c(=O)c2cc(C#Cc3ccsc3)ccc21 | - | . | - | 8.9 | - | -
COC(=O)C1=C(COc2ccc(F)cc2)NC(=O)NC1c1ccc(C)cc1C (centres undefined) | - | - | - | 7.4 | - | -
Cc1cc(C)c2c(N)c(C(=O)Nc3ccc(F)cc3)sc2n1 | - | - | - | - | - | -
CCOC(=O)c1c(NC(=O)CSc2nnc3c(Cl)cc(Cl)cn23)sc2c1CCC2 | - | - | - | - | -4.3 | -
COc1cc(Cl)c(C)cc1NC(=O)CNC(C)c1ccccc1OC (centres undefined) | - | - | - | - | -4.2 | -
Oc1c(Br)cc(Br)cc1C=NCc1ccccc1 | - | - | 22 | - | - | -
CC(C)OC(=O)c1c(N)n(CCCN2CCOCC2)c2nc3ccccc3nc12 | - | - | - | - | - | -
CCC1CCCCN1C(=O)COC(=O)c1ccc(Br)o1 (centres undefined) | . | - | . | . | . | .
Cc1cc(NCc2ccccn2)n2nc(C)c(-c3ccccc3)c2n1 | - | - | - | - | - | 6
Cc1ccc(C)c(NC(=S)NNC(=O)c2cc3c(s2)CCC(C)C3)c1 (centres undefined) | - | - | - | 9.3 | - | -
COc1ccccc1-c1cc(C(F)(F)F)nc(S(C)(=O)=O)n1 | - | - | - | - | - | -
COC(=O)c1ccc(NC(=S)NC(=O)c2cc(-c3ccccc3)nc3ccccc23)cc1 | - | - | 29 | 6.2 | - | -
SMILES | KCNK9 inh | KCNK3 block | KCNQ1 act | hERG rescue | Kir21 inh | KCNQ1 inh
Cc1csc(NC(=O)c2ccc(OCC3CCCO3)cc2)n1 (centres undefined) | - | - | - | - | - | -
CCN1C[C@@H]2[C@@H]3C(=O)N(Cc4ccccc4)C(=O)[C@@H]3[C@](CC)(C(=O)OC)N2C1=NC | . | - | . | . | . | .
Cc1ccc(S(=O)(=O)N(CC2CO2)c2cccc([N+](=O)[O-])c2)cc1 (centres undefined) | - | - | - | - | -4.9 | -
CCc1nccn1S(=O)(=O)c1ccc2ccc(C)cc2c1 | - | - | 28 | 26.9 | - | -
CC(=O)c1c(C)[nH]c(C(=O)COC(=O)Cc2ccccc2F)c1C | . | - | . | . | . | .
Cc1cc(NC(=O)CSc2nnc(C(F)(F)F)n2C)no1 | . | - | . | . | . | .
COc1cc(/C=C2/OC(=O)c3cc([N+](=O)[O-])ccc32)cc(OC)c1OC | - | - | - | 10.8 | - | -
COc1ccc([N+](=O)[O-])c(S(=O)(=O)c2ccccc2)n1 | - | - | - | - | - | -
O=C(COC(=O)CC(c1ccccc1)c1ccccc1)NCc1ccccc1 | - | - | - | - | -5.8 | -
CCOc1ccc(NC(=O)CN(C)C(=O)c2cccnc2Sc2ccc(Cl)cc2)cc1OCC | - | - | - | - | - | -
Cn1c(O)c(N=NC(=O)CNC(=O)/C=C/c2ccccc2)c2ccccc21 | - | - | - | - | - | -
CCN(CC)CCNC(=O)C(=O)Nc1ccc(C(=O)OC)cc1 | - | - | - | - | - | -
Cc1ccc(C(=O)COc2ccc3ccc(=O)oc3c2)cc1 | - | - | - | - | - | -
Cc1ccnc(NC(=O)CNC(=O)c2ccc3ccccc3c2)c1 | - | - | - | - | - | -
CCCc1nc(N2CCOCC2)c(C#N)c2c1CCCC2 | - | - | - | - | - | -
Cc1cc(=O)cc(C)n1-c1ccc(F)cc1F | - | - | - | 6.6 | - | -
O=[N+]([O-])c1ccc(CN2CCOCCOCCN(Cc3ccc([N+](=O)[O-])cc3)CCOCC2)cc1 | -7.2 | - | - | - | - | -
O=C(Cc1ccccc1)NCC(=O)OC(c1ccccc1)c1ccccc1 | - | - | - | - | -5.4 | -
O=C(COc1ccc(S(=O)(=O)N2CCc3ccccc32)cc1Cl)NCc1ccccn1 | - | - | - | - | -5.2 | -
Cn1c(-c2ccc(Br)o2)nc2ccccc21 | - | - | - | - | - | -
COc1cccc(CN(C)CCCn2cnc(C(=O)Nc3ccc(C)c(C)c3)n2)c1 | . | - | . | . | . | .
CCC(CC)C1=NN2C(=N)/C(=C\c3cc(C)n(-c4cccc(C)c4)c3C)C(=O)N=C2S1 | - | - | - | - | - | -
CC(=O)c1ccc(N=Nc2c(C)[nH]n(-c3ccccc3)c2=O)cc1 | - | - | - | - | - | 6
NC(=O)CSc1nccn1Cc1ccccc1 | - | - | - | - | - | -
COc1ccc(C(C(=O)Nc2ccc(C(C)C)cc2)N(Cc2ccco2)C(=O)CC2NC(=O)NC2=O)cc1 (centres undefined) | - | - | - | - | - | 6
SMILES | KCNK9 inh | KCNK3 block | KCNQ1 act | hERG rescue | Kir21 inh | KCNQ1 inh
Cc1ccc(SCC(=O)NN2C(=O)c3ccccc3C2=O)cc1 | - | - | - | - | - | -
Cc1cc(C)n2nc(C(=O)OCC(=O)NCc3ccc(F)cc3)nc2n1 | . | - | . | . | . | .
CC(C)NC(=O)CCCc1cn(C)c2ccccc12 | - | - | - | - | - | -
COc1ccc(OC)c(NC(=O)c2[nH]c(C)c(C(C)=O)c2C)c1 | - | - | - | - | - | -
COc1cc(/C=N/N2C(=O)CSC2=S)cc(Br)c1O | . | -9.4 | . | . | . | .
C=CCSC(=C(C#N)C#N)c1cc2c([nH]1)CCCC2 | - | - | - | - | - | 8
